According to ChEMBL document CHEMBL3525946, “Species comparison of in vivo P-glycoprotein-mediated brain efflux using mdr1a-deficient rats and mice” (Drug Metab Dispos, 2012):

What was measured:
[1] = Percentage unbound in Crl:NMRI(Han) mouse plasma at 1 uM after 5 hrs by equilibrium dialysis method; type: ADME, cell-free
Outline: (§1)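 Equilibrium dialysis (12-14 kDa membrane) of plasma or brain homogenate from naïve male Sprague-Dawley rats or Crl:NMRI(Han) mice. Donor side spiked to 1 µM final; receiver phosphate buffer pH 7.4; 37°C for 5 h. Buffer phase quantified by LC-MS. Brain fu corrected for homogenate dilution to intact tissue. Mean of two independent determinations.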

[2] = Total plasma concentration in wild type Sprague-Dawley rat expressing Abcb1a treated with venlafaxine at 9 mg/kg/day administered through continuous minipump treatment for 3 days by UPLC-MS analysis; type: ADME, organism-based; conditions: other: continuous minipump
Outline: (§2)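 Subcutaneous osmotic minipump infusion for 3 days to steady state, implanted under isoflurane (rats 10 µl/h, mice 1 µl/h). Mdr1a-deficient (SD-Abcb1a knockout rats; Crl:CF1-Abcb1a mutant mice) and wild-type animals, n=3-5 per group. After decapitation, EDTA plasma and whole brain (homogenized 1:4 in 70% acetonitrile) were precipitated with internal standard. Parent and metabolites quantified by UPLC-MS. Mean ± SEM.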

[3] = Total drug level in wild type Sprague-Dawley rat brain expressing Abcb1a treated with venlafaxine at 9 mg/kg/day administered through continuous minipump treatment for 3 days by UPLC-MS analysis; type: ADME, organism-based; conditions: other: continuous minipump, read-out: Drug uptake; outline: as §2
[4] = Total brain to plasma partition coefficient of the compound in wild type Sprague-Dawley rat expressing Abcb1a treated with venlafaxine at 9 mg/kg/day administered through continuous minipump treatment for 3 days; type: ADME, organism-based; conditions: brain and plasma, other: continuous minipump
Outline: (§3)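 Kp is total brain concentration divided by total plasma concentration at steady state. Measured after a 3-day subcutaneous osmotic minipump infusion in mdr1a-deficient or wild-type rats or mice, n=3-5. Concentrations determined by UPLC-MS in plasma and in whole-brain homogenate (70% acetonitrile). Mean ± SEM.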

[5] = Total plasma concentration in mdr1a-deficient rat treated with venlafaxine at 9 mg/kg/day administered through continuous minipump treatment for 3 days by UPLC-MS analysis; type: ADME, organism-based; conditions: other: continuous minipump; outline: as §2
[6] = Total drug level in mdr1a-deficient rat brain treated with venlafaxine at 9 mg/kg/day administered through continuous minipump treatment for 3 days by UPLC-MS analysis; type: ADME, organism-based; conditions: other: continuous minipump, read-out: Drug uptake; outline: as §2
[7] = Total brain to plasma partition coefficient of the compound in mdr1a-deficient rat treated with venlafaxine at 9 mg/kg/day administered through continuous minipump treatment for 3 days; type: ADME, organism-based; conditions: brain and plasma, other: continuous minipump; outline: as §3
[8] = Total plasma concentration in mdr1a-deficient mouse treated with venlafaxine at 12 mg/kg/day administered through continuous minipump treatment for 3 days by UPLC-MS analysis; type: ADME, organism-based; conditions: other: continuous minipump; outline: as §2
[9] = Total drug level in mdr1a-deficient mouse brain treated with venlafaxine at 12 mg/kg/day administered through continuous minipump treatment for 3 days by UPLC-MS analysis; type: ADME, organism-based; conditions: other: continuous minipump, read-out: Drug uptake; outline: as §2
[10] = Total brain to plasma partition coefficient of the compound in mdr1a-deficient mouse treated with venlafaxine at 12 mg/kg/day administered through continuous minipump treatment for 3 days; type: ADME, organism-based; conditions: other: continuous minipump; outline: as §3
[11] = Percentage unbound in Sprague-Dawley rat plasma at 1 uM after 5 hrs by equilibrium dialysis method; type: ADME, cell-free; outline: as §1
[12] = Percentage unbound in Sprague-Dawley rat brain at 1 uM after 5 hrs by equilibrium dialysis method; type: ADME, tissue-based; outline: as §1
[13] = Total plasma concentration in wild type Crl:CF1 mouse expressing Abcb1a mutant treated with venlafaxine at 12 mg/kg/day administered through continuous minipump treatment for 3 days by UPLC-MS analysis; type: ADME, organism-based; conditions: other: continuous minipump; outline: as §2
[14] = Total drug level in wild type Crl:CF1 mouse brain expressing Abcb1a mutant treated with venlafaxine at 12 mg/kg/day administered through continuous minipump treatment for 3 days by UPLC-MS analysis; type: ADME, organism-based; conditions: other: continuous minipump, read-out: Drug uptake; outline: as §2
[15] = Total brain to plasma partition coefficient of the compound in wild type Crl:CF1 mouse expressing Abcb1a mutant treated with venlafaxine at 12 mg/kg/day administered through continuous minipump treatment for 3 days; type: ADME, organism-based; conditions: other: continuous minipump; outline: as §3
[16] = Unbound brain to plasma partition coefficient of the compound in wild type Sprague-Dawley rat expressing Abcb1a treated with venlafaxine at 9 mg/kg/day administered through continuous minipump treatment for 3 days; type: ADME, organism-based; conditions: other: continuous minipump, read-out: K(p,uu,brain)
Outline: (§4)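 Kp,uu is (Cbrain,total × fu,brain)/(Cplasma,total × fu,plasma). Total concentrations were measured at steady state after a 3-day subcutaneous minipump infusion in knockout or wild-type animals. Species-matched free fractions came from 5 h, 37°C equilibrium dialysis at 1 µM in naïve plasma and brain homogenate.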

[17] = Unbound brain to plasma partition coefficient of the compound in mdr1a-deficient Sprague-Dawley rat treated with venlafaxine at 9 mg/kg/day administered through continuous minipump treatment for 3 days; type: ADME, organism-based; conditions: other: continuous minipump, read-out: K(p,uu,brain); outline: as §4
[18] = Percentage unbound in Crl:NMRI(Han) mouse brain at 1 uM after 5 hrs by equilibrium dialysis method; type: ADME, tissue-based; outline: as §1
[19] = Unbound brain to plasma partition coefficient of the compound in wild type Crl:CF1 mouse expressing Abcb1a mutant treated with venlafaxine at 12 mg/kg/day administered through continuous minipump treatment for 3 days; type: ADME, organism-based; conditions: other: continuous minipump, read-out: K(p,uu,brain); outline: as §4
[20] = Unbound brain to plasma partition coefficient of the compound in mdr1a-deficient mouse treated with venlafaxine at 12 mg/kg/day administered through continuous minipump treatment for 3 days; type: ADME, organism-based; conditions: other: continuous minipump, read-out: K(p,uu,brain); outline: as §4

| fraction unbound at 5 h, 1 µM [1] | concentration at 72 h [2] [ng/mL] | concentration at 72 h [3] [ng/g] | Kp at 72 h [4] | concentration at 72 h [5] [ng/mL] | concentration at 72 h [6] [ng/g] | Kp at 72 h [7] | concentration at 72 h [8] [ng/mL] | concentration at 72 h [9] [ng/g] | Kp at 72 h [10] | fraction unbound at 5 h, 1 µM [11] | fraction unbound at 5 h, 1 µM [12] | concentration at 72 h [13] [ng/mL] | concentration at 72 h [14] [ng/g] | Kp at 72 h [15] | Kp uu at 72 h [16] | Kp uu at 72 h [17] | fraction unbound at 5 h, 1 µM [18] | Kp uu at 72 h [19] | Kp uu at 72 h [20] | Structure (SMILES) |
| --- | --- | --- | --- | --- | --- | --- | --- | --- | --- | --- | --- | --- | --- | --- | --- | --- | --- | --- | --- | --- |
| > 0.99 | 4.5 | 4.4 | 1 | 11 | 33 | 3.3 | 7.5 | 40 | 5.7 | 0.89 | 0.35 | 5.7 | 10 | 1.8 | 0.38 | 1.2 | 0.45 | 0.8 | 2.4 | CN(C)CC(c1ccc(O)cc1)C1(O)CCCCC1 (configuration not stated) [DESVENLAFAXINE] |
| 0.8 | 6.8 | 9.3 | 1.4 | 10 | 79 | 8.9 | 11 | 77 | 7 | 0.32 | 0.08 | 17 | 25 | 1.5 | 0.34 | 2 | 0.16 | 0.29 | 1.4 | CNCC(c1ccc(OC)cc1)C1(O)CCCCC1 (configuration not stated) [N-DESMETHYLVENLAFAXINE] |
| 0.54 |  |  |  |  |  |  |  |  |  | 0.2 |  |  |  |  |  |  |  |  |  | Cc1nc2n(c(=O)c1CCN1CCC(c3noc4cc(F)ccc34)CC1)CC(O)CC2 (configuration not stated) |
